Measurements reported in EPA's CvTdb concentration-time database.

Experiments:
rat [1] = test: concentration in blood after dosing; negative times count back from the end of exposure; details: inhalation
rat [2] = test: concentration in blood after dosing; details: dosed: toluene, 3000 ppm, dermal, duration: 4 hr, male, F344
rat [3] = test: concentration in blood after dosing; details: dosed: toluene, 3000 ppm, dermal, duration: 4 hr, male, F344; remark: listed apart in the source
human [4] = test: concentration in blood after dosing; details: dosed: toluene, 100 ppm, dermal, duration: 30 min, person
In short: (§1)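 Points were largely digitised from plot screenshots with WebPlotDigitizer or otherwise copied from tables, and they remain in the units each source reported. They come from published in vivo toxicokinetic studies and two structured collections. Sampling and analytical methods follow each source and were often not reported.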

rat [5] = test: concentration in blood after dosing; details: dosed: toluene, 3000 ppm, dermal, duration: 4 hr, male, F344; remark: listed apart in the source
rat [6] = test: concentration in blood after dosing; details: dosed: toluene, 3000 ppm, dermal, duration: 4 hr, male, F344; remark: listed apart in the source
rat [7] = test: concentration in blood after dosing; details: dosed: toluene, 3000 ppm, dermal, duration: 4 hr, male, F344; remark: listed apart in the source
rat [8] = test: concentration in blood after dosing; details: dosed: toluene, 3000 ppm, dermal, duration: 4 hr, male, F344; remark: listed apart in the source
human [9] = test: concentration in Capillary Blood after dosing; details: dosed: toluene, 200 mg/m^3, inhalation, duration: 2 hr, male
In short: as §1

human [10] = test: concentration in expired air after dosing; negative times count back from the end of exposure; details: dosed: vinyl chloride, 2.5 ppm, inhalation
In short: as §1

CC(C)O [isopropanol]
rat [1], dosed: isopropanol, duration: 360 min
Details | concentration in blood [ng/mL]
0.3018 h, 476 ppm | 26000
0.31 h, 4960 ppm | 738000
0.5307 h, 476 ppm | 18300
0.5409 h, 4960 ppm | 647000
1.039 h, 476 ppm | 12200
1.102 h, 4960 ppm | 552000
1.98 h, 476 ppm | 6110
2.098 h, 4960 ppm | 367000
3.047 h, 476 ppm | 6110
3.117 h, 4960 ppm | 240000
5.995 h, 476 ppm | 1530
6.019 h, 4960 ppm | 67200
12.07 h, 4960 ppm | 12200
98 s, 4960 ppm | 871000

concentration in blood [ng/mL], rat [1], dosed: isopropanol, duration: 360 min, during exposure
Details | -195 s | -5.546 h | -5.517 h | -5.06 h | -4.913 h | -3.002 h | -2.938 h
476 ppm | 32100 | – | 7640 | 12200 | – | 21400 | –
4960 ppm | – | 141000 | – | – | 241000 | – | 544000

Cc1ccccc1 [toluene]
Details | concentration in Capillary Blood [nM] | concentration in blood
human [4], 0.2477 h | – | 510 nM
human [4], 0.499 h | – | 1720 nM
human [4], 0.7454 h | – | 1620 nM
human [4], 0.9948 h | – | 1210 nM
human [4], 1.5 h | – | 941 nM
human [4], 2.49 h | – | 655 nM
human [4], 3.495 h | – | 453 nM
human [9], 0.1631 h | 5870 | –
human [9], 0.2703 h | 6730 | –
human [9], 0.5028 h | 8250 | –
human [9], 0.7659 h | 9110 | –
human [9], 1.003 h | 9630 | –
human [9], 1.104 h | 9000 | –
human [9], 1.493 h | 10300 | –
human [9], 1.737 h | 10300 | –
human [9], 1.969 h | 10400 | –
human [9], 2.075 h | 4980 | –
human [9], 2.15 h | 4310 | –
human [9], 2.236 h | 4010 | –
human [9], 2.514 h | 3210 | –
human [9], 3.028 h | 1540 | –
human [9], 3.361 h | 1330 | –
human [9], 3.69 h | 1220 | –
human [9], 4.023 h | 1050 | –
human [9], 4.349 h | 959 | –
human [9], 4.444 h | 711 | –
human [9], 4.673 h | 867 | –
human [9], 5.349 h | 763 | –
human [9], 5.678 h | 671 | –
human [9], 5.993 h | 632 | –
human [9], 334 s | 4060 | –
rat [2], 0.5 h | – | 2160 ng/mL
rat [2], 1 h | – | 3520 ng/mL
rat [2], 2 h | – | 5470 ng/mL
rat [2], 3 h | – | 4800 ng/mL
rat [2], 4 h | – | 7390 ng/mL
rat [3], 0.5 h | – | 1830 ng/mL
rat [3], 1 h | – | 3670 ng/mL
rat [3], 2 h | – | 5070 ng/mL
rat [3], 3 h | – | 5760 ng/mL
rat [3], 4 h | – | 7030 ng/mL
rat [5], 0.5 h | – | 4530 ng/mL
rat [5], 1 h | – | 5230 ng/mL
rat [5], 2 h | – | 5470 ng/mL
rat [5], 3 h | – | 6610 ng/mL
rat [5], 4 h | – | 6640 ng/mL
rat [6], 0.5 h | – | 1230 ng/mL
rat [6], 1 h | – | 2720 ng/mL
rat [6], 2 h | – | 4560 ng/mL
rat [6], 3 h | – | 5160 ng/mL
rat [6], 4 h | – | 5840 ng/mL
rat [7], 0.5 h | – | 2910 ng/mL
rat [7], 1 h | – | 5540 ng/mL
rat [7], 2 h | – | 6830 ng/mL
rat [7], 3 h | – | 8230 ng/mL
rat [7], 4 h | – | 8240 ng/mL
rat [8], 0.5 h | – | 4120 ng/mL
rat [8], 1 h | – | 1330 ng/mL
rat [8], 2 h | – | 8440 ng/mL
rat [8], 3 h | – | 10100 ng/mL
rat [8], 4 h | – | 12100 ng/mL

rat [1], dosed: toluene, 100 ppm, duration: 2 hr, male, Wistar
Details | concentration in blood [nM]
0.996 h | 2600
2.004 h | 1520

rat [1], dosed: toluene, 100 ppm, duration: 2 hr, male, Wistar, during exposure
Details | concentration in blood [nM]
-20 s | 8210
-1.759 h | 5580
-1.503 h | 6410
-1.005 h | 6950
-0.5053 h | 9060

C=CCl [vinyl chloride]
concentration in expired air [ppm], human [10]
Details | duration: 0.25 hr | duration: 0.5 hr
2 s | 1.88 | –
4 min | 0.0581 | –
31 s | 0.564 | –
60 s | – | 0.375
64 s | 0.271 | –
121 s | 0.13 | 0.217
179 s | – | 0.198
180 s | 0.118 | –
237 s | – | 0.156
298 s | – | 0.145
299 s | 0.0432 | –

concentration in expired air [ppm], human [10], during exposure
Details | duration: 0.25 hr | duration: 0.5 hr
-299 s | 1.81 | –
-298 s | – | 1.63
-241 s | – | 1.74
-238 s | 1.84 | –
-180 s | 1.88 | –
-122 s | – | 1.77
-119 s | 1.84 | –
-61 s | – | 1.7
-59 s | 1.96 | –
-11 min | 1.68 | 1.81
-8 min | 1.64 | –
-7 min | – | 1.7
-3 min | – | 1.79
-0.4831 h | – | 1.29
-0.4663 h | – | 1.4
-0.4502 h | – | 1.63
-0.4157 h | – | 1.7
-0.3827 h | – | 1.77
-0.3489 h | – | 1.79
-0.316 h | – | 1.77
-0.2823 h | – | 1.86
-0.2493 h | – | 1.45
-0.2413 h | 0.701 | –
-0.2343 h | 1.27 | –
-0.224 h | 1.59 | –
-0.2163 h | – | 1.86
-0.2158 h | 1.57 | –
-0.2001 h | 1.62 | –
-0.1659 h | 1.79 | –
-0.1496 h | – | 1.7
-0.1491 h | 1.72 | –
-0.1161 h | 1.84 | –
-0.1003 h | 1.79 | –
-0 s | – | 1.57
